Assays:
Type in all cases: functional, Erythrocyte
[1] = Antiinflammatory activity assessed as prevention of hypotonicity-induced lysis of human RBC at 50 ug/ml
Summary of the method: (§1)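 Human blood spun at 1500 rpm; packed cells washed in isotonic NaCl (0.85%, pH 7.2) and resuspended 10% v/v. Mixture: compound, 1 ml phosphate buffer (0.15 M, pH 7.4), 2 ml hypotonic NaCl (0.36%), 0.5 ml cell suspension; control used distilled water instead of hypotonic saline. Incubated 37 °C, 30 min, centrifuged; supernatant hemoglobin read at 500 nm.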

[2] = Antiinflammatory activity assessed as prevention of hypotonicity-induced lysis of human RBC at 10 ug/ml; summary of the method: as §1
[3] = Antiinflammatory activity assessed as prevention of hypotonicity-induced lysis of human RBC at 200 ug/ml; summary of the method: as §1
[4] = Antiinflammatory activity assessed as prevention of hypotonicity-induced lysis of human RBC at 100 ug/ml; summary of the method: as §1

Structure (SMILES)	Activity [1] [%]	Activity [2] [%]	Activity [3] [%]	Activity [4] [%]
Cc1cc2c(cc1C)COc1ccccc1C(=O)Nc1ccccc1SCc1ccc(cc1)-c1ccc(cc1)CSc1ccccc1NC(=O)c1ccccc1OC2	82.43	65.17	91	89.67
Cc1cc2c(cc1C)COc1ccccc1C(=O)Nc1ccccc1SCCOc1ccc(cc1)NC(=O)c1ccccc1OC2	45.63	44.28	51.27	50.25
C[C@]12C=CC(=O)C=C1CC[C@@H]1[C@@H]2[C@@H](O)C[C@@]2(C)[C@H]1CC[C@]2(O)C(=O)CO [PREDNISOLONE]	59.34	–	–	86.37
O=C1CSc2ccccc2NC(=O)c2ccccc2OCc2ccccc2COc2ccccc2C(=O)Nc2ccccc2SCC(=O)Nc2ccccc2N1	42.6	40.53	49.65	48.72
Cc1cc2c(cc1C)COc1ccccc1C(=O)N(c1ccccc1)CCNC(=O)COc1ccccc1OCC(=O)NCCN(c1ccccc1)C(=O)c1ccccc1OC2	41.72	38.84	47.97	45.25
Cc1cc2c(cc1C)COc1ccccc1C(=O)Nc1ccccc1SCc1ccc(cc1)NC(=O)c1ccccc1OC2	52.27	50.31	60.86	56.04
Cc1cc2c(cc1C)COc1ccccc1C(=O)Nc1ccccc1SCc1ccc(cc1)-c1cccc(c1)-c1ccc(cc1)CSc1ccccc1NC(=O)c1ccccc1OC2	49.37	48.27	54.14	51.42
